Diaph inh CS – diaphorase inhibitors and chemical oxidizers, primary screen, counter-screen for diaphorase-coupled primary assays, biochemical, uHTS, resorufin fluorescence | diaphorase resazurin-to-resorufin fluorescence, NADH, 16 min; bacterial (C. kluyveri) enzyme, not human | inhibition, % at 20 µM | 190,000 tested, 0.69% active | AID 1217, 2008;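 active = primary screen inhibition at 20 µM above a set limit, cut at about 50% in these data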
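System: Bacterial diaphorase enzyme (C. kluyveri) | Incubation: 16-min room-temperature incubation before reading | Benchmarks: No-NADH positive control and DMSO neutral control | Measured by: Resorufin fluorescence 544/590 nm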
Diaphorase act – compounds boosting diaphorase resazurin reduction – biochemical, uHTS, resorufin fluorescence, counter-screen for diaphorase-coupled primary assays, primary screen | Diaphorase/resazurin coupled assay, 16 min; hits give high values; 1 = vehicle wells, 0 = NADH-free wells | activation factor at 20 µM | 190,000 tested, 0.005% active | AID 1229, 2008;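 active = diaphorase activity raised at least twofold by the compound at 20 µM; inactive = activation factor below 2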
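System – purified diaphorase enzyme from Clostridium kluyveri · Input – enzyme 0.07 U/mL final · Also added – final NADH 0.114 mM, resazurin 0.1 mM · Measured by – fluorescence of resorufin, 544 nm excitation, 590 nm emission · Timing – 16 min enzyme reaction, ambient temperature · Measure – resorufin increase flagging diaphorase activators or reducers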
Lmaj promast – Leishmania major promastigote growth inhibition, primary screen; inhibition, % at 10 µM; AID 1063, 2008; Leishmania major promastigotes, resazurin fluorescence viability; 200,000 tested, 9% active;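 also: promastigotes grown with compound for 44 hours at 28 °C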
Redox H2O2 prof – compounds producing H2O2 with reducing agent – biochemical, NIH compound library profiling, artefact control for MLSCN library redox annotation, primary screen; DTT-dependent redox cycling H2O2, phenol red/HRP absorbance; 100% = 100 µM peroxide control, 0% = buffer; activation, % at 10 µM; 200,000 tested, 0.03% active; AID 878, 2007;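 active = activation of at least 50% relative to the plate's high and low controls in the primary single-dose screen; inactive = activation below 50%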;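 also: compound incubated with DTT at 0.8 mM final as the reducing agent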
PfG6PD inh – PfG6PD enzyme inhibitors, primary screen, biochemical, fluorescence intensity, uHTS; inhibition, % at 20 µM; glucose-6-phosphate dehydrogenase-6-phosphogluconolactonase (Plasmodium falciparum 3D7); PfGluPho enzyme, NADPH resazurin-diaphorase fluorescence; 350,000 tested, 0.78% active;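 active = inhibition reaching at least a set limit at 20 µM in the primary screen, cut at about 59% in these data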
G6PDH counter – L. mesenteroides G6PDH inhibitors, counter-screen for G6PDH-coupled screening assays, biochemical, Leuconostoc mesenteroides enzyme; 200,000 tested, 0.12% active; inhibition, % at 5 µM; Purified L. mesenteroides G6PDH, diaphorase/resazurin coupled fluorescence, 45 min; glucose-6-phosphate dehydrogenase [Leuconostoc mesenteroides]; AID 1020, 2008
Of the large screens only hits and unclear results are named; the others gave an inactive call. This is one part of a sample in which hits are shown more often than they occur. Rule as the data show it, unless noted: active = inhibition above about 50%; inactive = the rest.

CCn1c(O)c(/C=N/NC(=O)c2ccncc2)c(=O)[nH]c1=S	Lmaj promast 99
CCCCC(=O)N/N=C/c1c(O)n(CCCC)c(=S)[nH]c1=O	none (no result: Diaph inh CS, Diaphorase act, Lmaj promast, Redox H2O2 prof, G6PDH counter)
CC1CCC(NCC(O)c2ccccc2)CC1 (centres undefined)	Lmaj promast 71
CN1C(CC(O)c2ccccc2)CCCC1CC(O)c1ccccc1 (centres undefined)	none (no result: Diaph inh CS, Diaphorase act, Lmaj promast, Redox H2O2 prof, G6PDH counter)
Cc1ccc(N2C(=O)NC(=O)/C(=C/c3cnn(-c4ccc(C)cc4)c3)C2=O)cc1	Lmaj promast 85
CCc1ccc(CNCCc2ccc(F)cc2)cc1	none
O=C(c1cccc(Cl)c1)C1CCCN(Cc2cccc3cnccc23)C1 (centres undefined)	Lmaj promast 95
CCN1CCN(C(=O)COc2ccc(S(=O)(=O)Nc3ccc(Cl)cc3)cc2)CC1	none (no result: Diaph inh CS, Diaphorase act, Lmaj promast, Redox H2O2 prof, G6PDH counter)
CSc1ccc(CN2CCN(c3ccccc3C)CC2)cc1	none (no result: Diaph inh CS, Diaphorase act, Lmaj promast, Redox H2O2 prof, G6PDH counter)
Cc1cc(C=C2C(=O)NC(=S)NC2=O)c(C)n1-c1ccc2c(c1)OCO2	Lmaj promast 86
Cc1ccc(CN2CCC3CCC(C3)C2)c(O)c1 (centres undefined)	none (no result: Diaph inh CS, Diaphorase act, Lmaj promast, Redox H2O2 prof, G6PDH counter)
Cc1nn(-c2ccccc2)c2c1C(c1ccc3c(c1)OCO3)SCC(=O)N2 (centres undefined)	Lmaj promast 99
CN(C(=O)Oc1cccc2ccccc12)C1C=CCC1 (centres undefined)	none (no result: Diaph inh CS, Diaphorase act, Lmaj promast, Redox H2O2 prof, G6PDH counter)
COc1ccc(CN2CCN(C(=O)COc3cccc(C)c3)CC2)c(OC)c1	Lmaj promast 62.2
O=c1[nH]c(=O)n(CCC2=CCCCC2)c(O)c1C=NCCN1CCNCC1	none
CN1C(=O)/C(=C\c2ccc(Br)s2)C(=O)NC1=S	PfG6PD inh 60.4 (no result: Diaph inh CS, Diaphorase act, Lmaj promast, Redox H2O2 prof, G6PDH counter)
O=C(N/N=C/c1c(O)n(Cc2ccco2)c(=O)[nH]c1=O)c1ccccc1O	none (no result: Diaph inh CS, Diaphorase act, Lmaj promast, Redox H2O2 prof, G6PDH counter)
Cc1ccsc1C(=O)C1CCCN(Cc2ccccc2O)C1 (centres undefined)	none
CC(C)CC1(CCc2ccccc2)C(=O)NC(=O)NC1=O	none (no result: Diaph inh CS, Diaphorase act, Lmaj promast, Redox H2O2 prof, G6PDH counter)
CC[C@H](OC(C)=O)C(C[C@H](C)N(C)C)(c1ccccc1)c1ccccc1	none (no result: Diaph inh CS, Diaphorase act, Lmaj promast, Redox H2O2 prof, G6PDH counter)
COc1ccc(N2CCN(C(CNC(=O)Oc3ccccc3)c3cccnc3)CC2)cc1 (centres undefined)	Lmaj promast 92.1
C=CCN1C(=O)NC(=O)/C(=C/c2ccc(N(C)C)c(Br)c2)C1=O	none
Cc1cccc(CNCCc2ccccc2)n1	Lmaj promast 69
COC(=O)N(C)c1ccc(C(O)(C(=O)OC)C(F)(F)F)cc1 (centres undefined)	Lmaj promast 87
COc1ccc(CCNCc2ccncc2)cc1OC	Lmaj promast 51
C[C@]12CCC3C(CC[C@H]4C[C@H](O)CC[C@]34C)C1CCC2=O (some centres undefined)	none (no result: Diaph inh CS, Diaphorase act, Lmaj promast, Redox H2O2 prof, G6PDH counter)
O=[N+]([O-])c1ccc(N2CCOCC2)c2c1no[n+]2[O-]	none (no result: Diaph inh CS, Diaphorase act, Lmaj promast, Redox H2O2 prof, G6PDH counter)
Cc1ccccc1-n1c(O)c(C=Nc2ccc(N(C)C)cc2)c(=O)[nH]c1=O	Lmaj promast 57.9
Cc1nn(CC(C)C)c(Cl)c1C(=O)NC1CCC(C)CC1 (centres undefined)	none (no result: Diaph inh CS, Diaphorase act, Lmaj promast, Redox H2O2 prof, G6PDH counter)
Cc1ccc(OP2(=O)Nc3cc(C)c(C)cc3S2)cc1 (centres undefined)	none (no result: Diaph inh CS, Diaphorase act, Lmaj promast, Redox H2O2 prof, G6PDH counter)
COC(=O)C1=C(c2ccc(OC(F)(F)F)cc2)C[C@@H]2CC[C@H]1N2C(=O)N1CCOCC1	none (no result: Diaph inh CS, Diaphorase act, Lmaj promast, Redox H2O2 prof, G6PDH counter)
c1ccc(C2(NC3=NCCO3)CCCCC2)cc1	none (no result: Diaph inh CS, Diaphorase act, Lmaj promast, Redox H2O2 prof, G6PDH counter)
